ChEMBL document CHEMBL4190216, “Asymmetric 1,5-diarylpenta-1,4-dien-3-ones: Antiproliferative activity in prostate epithelial cell models and pharmacokinetic studies” (Eur J Med Chem, 2017)

Experiments:
[1] = test system: DU-145; assay: Antiproliferative activity against human DU145 cells assessed as decrease in cell viability after 3 days by WST assay; format: functional, cell-based; conditions: DU-145, 72 h
How it was run: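 Cells were seeded at 3,200 per well. PC-3 and LNCaP were grown in RPMI-1640 and DU-145 in EMEM, each with 10% FBS and 1% penicillin/streptomycin, at 37 °C and 5% CO2. Cells were exposed for 3 days to at least five concentrations, with DMSO as vehicle control. WST-1 reagent was then added for 3 h at 37 °C and absorbance read at 430 nm. IC50 came from linear inhibition, averaged over triplicates.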

[2] = test system: DU-145; assay: Potency index, ratio of curcumin IC50 to test compound IC50 for human DU145 cells; format: functional
[3] = test system: PWR-1E; assay: Antiproliferative activity against human PWR-1E cells expressing androgen receptor and PSA assessed as decrease in cell viability after 3 days by WST assay; format: functional, cell-based; conditions: 72 h
How it was run: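 Non-malignant prostate epithelial PWR-1E (adenovirus 12/SV40-immortalized) was seeded at 5,000 per well. Cells were exposed for 3 days at 37 °C in a CO2 incubator to at least five concentrations, with DMSO as vehicle control. WST-1 reagent was then added for 3 h at 37 °C and absorbance read at 430 nm. IC50 came from linear inhibition, as the mean of triplicate determinations.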

[4] = test system: VCaP; assay: Antiproliferative activity against human VCaP cells expressing androgen receptor splice variants assessed as decrease in cell viability after 5 days by trypan blue exclusion assay; format: functional, cell-based; conditions: 120 h
[5] = test system: CWR22R; assay: Antiproliferative activity against human 22Rv1 cells expressing androgen receptor splice variants assessed as decrease in cell viability after 5 days by trypan blue exclusion assay; format: functional, cell-based; conditions: 22Rv1, 120 h
[6] = AUC in Sprague-Dawley rat at 10 mg/kg administered via oral gavage by HPLC-MS/MS analysis; format: ADME, organism-based; conditions: in vivo
[7] = Drug metabolism in human liver microsomes assessed as (1Z,4E)-5-(1-sec-butyl-1H-imidazol-2-yl)-1-hydroxy-1-(2-methyl-4-(trifluoromethyl)thiazol-5-yl)penta-1,4-dien-3-one formation at 10 mM after 60 mins by UHPLC analysis; format: ADME, microsome
How it was run: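 Pooled human liver microsomes in potassium phosphate buffer (pH 7.4) with NADPH solutions A and B were preincubated for 5 min at 37 °C. Compound was then added from a 10 mM stock (3 μL into 300 μL total) and incubated 60 min at 37 °C. Reactions were quenched with an equal volume of methanol and centrifuged (10,000 × g, 4 min, 4 °C). Supernatant went to UHPLC–high-resolution MS for metabolite identification.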

[8] = test system: PC-3; assay: Cell cycle arrest in human PC3 cells assessed as accumulation at G0/G1 phase at 5 uM after 16 hrs by propidium iodide staining-based flow cytometric method (reference value: 51 to 52%); format: functional
[9] = test system: PC-3; assay: Cell cycle arrest in human PC3 cells assessed as accumulation at G2 phase at 5 uM after 24 hrs by propidium iodide staining-based flow cytometric method (reference value: 24%); format: functional
[10] = test system: PC-3; assay: Induction of apoptosis in human PC3 cells assessed as early apoptotic cells at 10 uM after 16 hrs by F2N12S/CYTOX AADvanced double staining-based flow cytometric method (reference value: 2%); format: functional
[11] = test system: PC-3; assay: Induction of apoptosis in human PC3 cells assessed as early apoptotic cells at 20 uM after 16 hrs by F2N12S/CYTOX AADvanced double staining-based flow cytometric method (reference value: 2%); format: functional
[12] = test system: PC-3; assay: Induction of apoptosis in human PC3 cells assessed as early apoptotic cells at 30 uM after 16 hrs by F2N12S/CYTOX AADvanced double staining-based flow cytometric method (reference value: 2%); format: functional
[13] = test system: PC-3; assay: Induction of apoptosis in human PC3 cells assessed as late apoptotic/necrotic cells at 40 uM after 16 hrs by F2N12S/CYTOX AADvanced double staining-based flow cytometric method (reference value: 3%); format: functional

## CCC(C)n1ccnc1/C=C/C(=O)/C=C/c1sc(C)nc1C(F)(F)F (stereo not drawn)
[1]
  IC50: 350 nM
[2]
  Ratio IC50: 75
[3]
  IC50: 110 nM
[4]
  IC50: 350 nM
[5]
  IC50: 850 nM
[6]
  AUC: 24700 ng·h/mL
[7]
  Drug metabolism: Metabolite_Detected
[8]
  Activity: 68%
[9]
  Activity: 21%
[10]
  Activity: 14%
[11]
  Activity: 26%
[12]
  Activity: 20%
[13]
  Activity: 53%
